Published values gathered from unrelated publications.
Protocols differ between the studies behind these lines.
Target: Serine/threonine-protein kinase LATS2 (LATS2, Homo sapiens, UniProt Q9NRM7)
One construct used (Q9NRM7 1-1088): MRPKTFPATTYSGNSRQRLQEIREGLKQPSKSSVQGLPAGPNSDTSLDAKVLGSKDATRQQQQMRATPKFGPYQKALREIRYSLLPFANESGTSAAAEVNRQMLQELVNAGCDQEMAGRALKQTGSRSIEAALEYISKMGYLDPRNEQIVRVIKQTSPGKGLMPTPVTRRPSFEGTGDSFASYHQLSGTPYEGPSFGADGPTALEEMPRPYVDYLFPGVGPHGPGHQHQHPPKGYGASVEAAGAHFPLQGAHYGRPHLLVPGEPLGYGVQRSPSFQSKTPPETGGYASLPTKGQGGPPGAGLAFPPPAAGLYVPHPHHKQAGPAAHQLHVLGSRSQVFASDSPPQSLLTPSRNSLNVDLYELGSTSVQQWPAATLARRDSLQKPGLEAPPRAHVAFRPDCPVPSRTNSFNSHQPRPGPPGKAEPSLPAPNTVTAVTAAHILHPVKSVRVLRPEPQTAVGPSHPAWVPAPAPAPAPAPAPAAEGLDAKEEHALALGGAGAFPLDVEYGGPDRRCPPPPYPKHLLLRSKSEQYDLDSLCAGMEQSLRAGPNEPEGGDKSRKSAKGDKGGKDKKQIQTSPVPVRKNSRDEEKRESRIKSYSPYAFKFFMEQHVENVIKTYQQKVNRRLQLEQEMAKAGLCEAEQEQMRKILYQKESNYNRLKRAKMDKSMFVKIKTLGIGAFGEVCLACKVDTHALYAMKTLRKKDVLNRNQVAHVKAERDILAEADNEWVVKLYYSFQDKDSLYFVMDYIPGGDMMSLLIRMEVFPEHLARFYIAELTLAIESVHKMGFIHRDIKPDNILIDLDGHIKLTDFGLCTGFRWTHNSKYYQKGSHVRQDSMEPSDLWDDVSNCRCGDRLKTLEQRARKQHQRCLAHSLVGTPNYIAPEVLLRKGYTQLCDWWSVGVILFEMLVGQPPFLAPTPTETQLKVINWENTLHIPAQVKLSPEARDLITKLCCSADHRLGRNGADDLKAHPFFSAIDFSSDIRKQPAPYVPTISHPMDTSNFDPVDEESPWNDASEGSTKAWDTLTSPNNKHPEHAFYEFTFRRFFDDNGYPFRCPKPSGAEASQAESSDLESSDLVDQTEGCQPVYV

| SMILES | effect on | method | tested at | remaining binding [%] |
| --- | --- | --- | --- | --- |
| N[C@H]1CCN(c2nccc(-c3cnn4ncccc34)n2)C1 | binding | – | 1 µM | 74 |
| CNC(=O)[C@@H]1CC[C@@H](n2c(-c3ccc4cnccc4c3)nc3ccc(C(=O)NCc4cccc(C(N)=O)c4)cc32)C1 | binding | competition with immobilised ligand | 1 µM | 100 |
| c1cnn2ncc(-c3ccnc(N4CCC45COC5)n3)c2c1 | binding | – | 1 µM | 88 |
| Cc1nccc(COC(=O)N2C[C@@H]3[C@@H](CNC(=O)c4ccc5[nH]nnc5c4)[C@@H]3C2)n1 | cell-free assay | competition with immobilised ligand | 1 µM | 97 |
| Nc1ncc2c(n1)-c1c([nH]c3ccc(C#CC4CC4)cc13)CCCC2 | binding | competition with immobilised ligand | 1 µM | 91 |
| CN(C)c1nccc(-c2cnc3ncccn23)n1 | binding | – | 1 µM | 79 |
| CS(=O)(=O)NCC[C@H](NC(=O)c1cncc2c1cnn2-c1ccc(F)cc1)c1ccnc(S(C)(=O)=O)c1 | cell-free assay | competition with immobilised ligand | 1 µM | 97 |
| C[C@H]1CCN(c2nccc(-c3cnn4ncccc34)n2)C1 | binding | – | 1 µM | 83 |
| CCCCN(CCCC)C(=O)CN1C[C@@H](c2cc(OC)c3c(c2)OCO3)[C@H](C(=O)O)[C@H]1CC(C)(C)CCC | cell-free assay | competition with immobilised ligand | 1 µM | 100 |
| CCN1CCN(Cc2ccc(C(=O)Nc3ccc(C)c(Oc4ccc5c(c4)CC(=O)N5)c3)cc2C(F)(F)F)CC1 | binding | competition with immobilised ligand | 1 µM | 100 |
| CCCNc1nc(C#Cc2ccc(Cl)s2)nc2c1ncn2[C@H]1[C@H](O)[C@H](O)[C@]2(C(=O)NC)C[C@H]12 | binding | competition with immobilised ligand | 10 µM | 26 |
| FC(F)(F)Oc1cccc(-c2cnc3ccc(-c4ccncc4)nn23)c1 | cell-free assay | competition with immobilised ligand | 5 µM | 38 |
| FC(F)(F)c1ccc2c(c1)nc(-c1cccnc1)n2C1CC1 | cell-free assay | competition with immobilised ligand | 1 µM | 100 |
| O=C(c1ccc(Nc2ncc(Cl)c(-c3ccc(Cl)s3)n2)cc1)N1CCC(N2CCCC2)CC1 | binding | competition with immobilised ligand | 1 µM | 3.8 |
| C[C@@]1(Cc2ccc(C#N)cc2)C(=O)N(c2cc(Cl)cc(Cl)c2)c2ncc(C(=O)NC3(c4nc(C5CCC5)no4)CC3)n21 | cell-free assay | competition with immobilised ligand | 1 µM | 92 |
| O=C(Nc1c[nH]nc1C(=O)NC1CCNCC1)c1cc(F)cc(F)c1 | binding | competition with immobilised ligand | 1 µM | 94 |
| CN(c1nccc(-c2cnn3ncccc23)n1)C1CC1 | binding | – | 1 µM | 100 |
| O=C1CCc2cc(Nc3cc(OC4CCOCC4)c([N+](=O)[O-])cc3Cl)ccc2N1 | cell-free assay | competition with immobilised ligand | 1 µM | 80 |
| F[C@@H]1CCN(c2nccc(-c3cnn4ncccc34)n2)C1 | binding | – | 1 µM | 100 |
| O=C(c1ccc(Nc2nccc(-c3cc4ccccc4s3)n2)cc1)N1CCC(N2CCCC2)CC1 | binding | competition with immobilised ligand | 1 µM | 72 |
